Where a chain is given by its changes, count along the chain named. In brackets after ≈: the same amount, converted by molar mass. Activity calls are given as the source filed them. The rule behind the calls is not given here.
How the values were obtained:
[1] = tested on: Staphylococcus aureus subsp. aureus USA300; assay: Inhibition of DltB tn::1050 mutant in Staphylococcus aureus USA300 JE2 at 1 ug/ml after 16 to 18 hrs
[2] = Cytotoxicity against African green monkey Vero cells assessed cell viability at 10 uM relative to control; assay type: toxicity, cell-based; details: chlorocebus sabaeus, read-out: Activity
[3] = Cytotoxicity against African green monkey Vero cells assessed cell viability at 5 uM relative to control; assay type: toxicity, cell-based; details: chlorocebus sabaeus, read-out: Activity
[4] = tested on: Staphylococcus aureus subsp. aureus RN4220; assay: Inhibition of DltB in ypfP-deficient Staphylococcus aureus RN4220 at 1 ug/ml after 16 to 18 hrs
Summary of the method: (§1)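 S. aureus overnight cultures (Newman WT, Newman ΔtarO, SEJ1 ΔltaS, RN4220 ΔypfP) diluted 1:100 in TSB and grown to OD600 ~1. Cultures were normalized to OD600 1 and diluted 1:1000. A DMSO compound dilution series was added to give final 0–32 µg/mL. Plates were incubated at 30°C for 16–18 h, then growth was read as OD600.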

[5] = tested on: T1, Teichoic acid D-alanyltransferase (Staphylococcus aureus), Q53662 [A355E]; assay: Inhibition of DltB A355E mutant in Staphylococcus aureus Newman up to 32 ug/ml after 16 to 18 hrs by spectrophotometric analysis; details: Staphylococcus aureus subsp. aureus str. Newman
T1 sequence (whole entry): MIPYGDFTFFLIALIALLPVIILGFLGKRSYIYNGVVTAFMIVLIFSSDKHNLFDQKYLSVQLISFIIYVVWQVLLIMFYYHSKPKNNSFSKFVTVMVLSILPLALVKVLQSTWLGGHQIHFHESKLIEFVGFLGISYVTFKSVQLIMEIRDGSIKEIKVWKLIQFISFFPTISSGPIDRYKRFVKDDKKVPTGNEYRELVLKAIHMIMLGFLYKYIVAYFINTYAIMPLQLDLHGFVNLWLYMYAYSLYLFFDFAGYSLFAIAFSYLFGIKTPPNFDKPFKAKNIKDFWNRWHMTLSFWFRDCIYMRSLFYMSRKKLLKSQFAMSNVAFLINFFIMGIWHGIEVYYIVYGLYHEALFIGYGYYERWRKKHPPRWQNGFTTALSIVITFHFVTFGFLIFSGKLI
Summary of the method: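 Broth-dilution MIC. Overnight cultures of the parent and the resistant mutants (selected in the […] background) were diluted 1:100 and grown in TSB at 30°C to OD600 ~1. They were then normalized to OD600 1 and diluted 1:1000. Compound series were made in DMSO, with 3 µL added to 147 µL of culture for a final 0–32 µg/mL. Plates were held 16–18 h at 30°C and OD600 was read.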

[6] = tested on: Staphylococcus aureus subsp. aureus str. Newman; assay: Inhibition of DltB in Staphylococcus aureus Newman assessed as suppression of 14C-D-Ala incorporation into LTA up to 16 ug/ml preincubated for 30 mins followed by 14C-D-Ala addition after 30 mins by PAGE autoradiography
Summary of the method: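 S. aureus Newman overnight culture diluted 1:100 and grown in TSB at 30°C to OD600 0.6. Cells were resuspended in 0.25X TSB pH 6.0 with 200 µg/mL D-cycloserine and compound at 0–16 µg/mL (eight levels), then held 30 min at 30°C, 300 rpm. Cells were then resuspended in the same buffer with compound plus 14C-D-Ala for a further 30 min. Lysates were boiled in SDS buffer and run on 4–20% Tris-glycine PAGE, then autoradiographed for labelled LTA.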

[7] = tested on: T2, Teichoic acid D-alanyltransferase (Staphylococcus aureus), Q53662 [S175T]; assay: Inhibition of DltB S175T mutant in Staphylococcus aureus Newman up to 32 ug/ml after 16 to 18 hrs by spectrophotometric analysis; details: Staphylococcus aureus subsp. aureus str. Newman
T2 sequence (whole entry): T1 sequence (whole entry) with S175T, E355A

[8] = tested on: Staphylococcus aureus; assay: Inhibition of DltB in ltaS-deficient Staphylococcus aureus SEJ1 at 1 ug/ml after 16 to 18 hrs; summary of the method: as §1
[9] = Cytotoxicity against African green monkey Vero cells assessed cell viability at 1.3 uM relative to control; assay type: toxicity, cell-based; details: chlorocebus sabaeus, read-out: Activity
[10] = tested on: Staphylococcus aureus subsp. aureus str. Newman; assay: Inhibition of DltB in Taro-deficient Staphylococcus aureus Newman at 1 ug/ml after 16 to 18 hrs; summary of the method: as §1
[11] = Cytotoxicity against African green monkey Vero cells assessed cell viability at 2.5 uM relative to control; assay type: toxicity, cell-based; details: chlorocebus sabaeus, read-out: Activity
[12] = tested on: Staphylococcus aureus; assay: Inhibition of DltB in ltaS-deficient Staphylococcus aureus SEJ1 at 5 ug/ml after 16 to 18 hrs; summary of the method: as §1
[13] = tested on: Staphylococcus aureus subsp. aureus RN4220; assay: Inhibition of DltB in ypfP-deficient Staphylococcus aureus RN4220 at 5 ug/ml after 16 to 18 hrs; summary of the method: as §1
[14] = tested on: Staphylococcus aureus subsp. aureus str. Newman; assay: Inhibition of DltB in Taro deficient Staphylococcus aureus Newman at 5 ug/ml after 16 to 18 hrs; summary of the method: as §1
[15] = tested on: Staphylococcus aureus; assay: Antibacterial activity against wild type Staphylococcus aureus Newman at 5 ug/ml after 16 to 18 hrs; assay type: functional; summary of the method: as §1
[16] = tested on: Staphylococcus aureus subsp. aureus USA300; assay: Inhibition of DltB tn::1050 mutant in Staphylococcus aureus USA300 JE2 at 5 ug/ml after 16 to 18 hrs

| Compound | inhibition [1] | viability at 10 µM [2] [%] | viability at 5 µM [3] [%] | inhibition [4] | MIC [5] [µg/mL] | inhibition [6] | MIC [7] [µg/mL] | inhibition [8] | viability at 1.3 µM [9] [%] | inhibition [10] | viability at 2.5 µM [11] [%] | inhibition [12] | inhibition [13] | inhibition [14] | Activity [15] | inhibition [16] |
| --- | --- | --- | --- | --- | --- | --- | --- | --- | --- | --- | --- | --- | --- | --- | --- | --- |
| COc1ccc(-c2csc(NC(=O)/C=C/c3cccs3)n2)c(OC)c1 | Active | 106 | 106 | Active | > 32 | Active | 0.5 (≈ 1.34 µM) | Active | 106 | Active | 106 |  |  |  |  |  |
| COc1cc(NS(C)(=O)=O)ccc1Nc1c2ccccc2nc2ccccc12 |  |  |  |  | 2 (≈ 5.08 µM) |  | > 32 |  |  |  |  | Active | Active | Active | Active | Active |

From ChEMBL document CHEMBL3867455, “Accelerating the discovery of antibacterial compounds using pathway-directed whole cell screening” (Bioorg Med Chem, 2016)
